Measured values: ChEMBL document CHEMBL1671729, “In vivo protection provided by a synthetic new alpha-galactosyl ceramide analog against bacterial and viral infections in murine models” (2010)
Activity calls are given as the source filed them. The calls are words filed in the database; no cut-off is given here.

What was measured:
[1] = test system: Japanese encephalitis virus; assay: Antiviral activity against Japanese encephalitis virus RP-9 infected in C57BL/6 mouse assessed as mouse survival rate at 1 ug, ip administered one day before and 1 day after viral infection measured after 25 days post infection relative to solvent treated control; format: functional
[2] = test system: Novosphingobium capsulatum; assay: Antibacterial activity against Sphingomonas capsulata ATCC 14666 infected in C57BL/6 mouse assessed as reduction in lung bacterial load at 50 ug/kg, ip administered 2 hrs post infection measured 24 hrs post infection; format: functional, organism-based
[3] = test system: Japanese encephalitis virus; assay: Antiviral activity against Japanese encephalitis virus RP-9 infected in Stat-1-knockout immunodeficient C57BL/6 mouse assessed as mouse survival rate at 1 ug, ip administered one day before and 1 day after viral infection measured after 25 days post infection relative to solvent treated control; format: functional
[4] = test system: Japanese encephalitis virus; assay: (§1) Antiviral activity against Japanese encephalitis virus RP-9 infected in Ig-mu chain-knockout immunodeficient C57BL/6 mouse assessed as mouse survival rate at 1 ug, ip administered one day before and 1 day after viral infection measured after 25 days post infection relative to solvent treated control; format: functional, organism-based
[5] = test system: Japanese encephalitis virus; assay: as §1, with “CD8-alpha” for “Ig-mu”; format: functional
[6] = test system: Japanese encephalitis virus; assay: Antiviral activity against Japanese encephalitis virus RP-9 infected in C57BL/6 mouse assessed as mouse survival rate at 1 ug, ip administered one day before viral infection measured after 25 days post infection relative to solvent treated control; format: functional
[7] = test system: Japanese encephalitis virus; assay: Antiviral activity against Japanese encephalitis virus RP-9 infected in C57BL/6 mouse assessed as mouse survival rate at 1 ug, ip administered simultaneously with viral infection measured after 25 days post infection relative to solvent treated control; format: functional
[8] = test system: Japanese encephalitis virus; assay: Antiviral activity against Japanese encephalitis virus RP-9 infected in C57BL/6 mouse assessed as mouse survival rate at 1 ug, ip administered one day after viral infection measured after 25 days post infection relative to solvent treated control; format: functional
[9] = test system: Staphylococcus aureus; assay: Antibacterial activity against luminescent Staphylococcus aureus Xen29 infected in BALB/c mouse deep thigh wound infection model assessed as reduction in bacterial load at 150 ug/kg, ip administered 3 hrs post infection by iVIS in-vivo imaging system; format: functional, organism-based
Summary of the method: (§2)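 Female BALB/c mice were infected in the left posterior thigh muscle with 3 × 10^8 CFU luminescent S. aureus Xen29 in 200 μl PBS. Glycolipid at 150 μg/kg or vehicle was given i.p. at 3 h, 0 h or 6 h post-infection. Live mice were imaged at 48 h, and RLU per mouse was compared by one-way ANOVA with Tukey posttest.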

[10] = test system: Novosphingobium capsulatum; assay: Antibacterial activity against Sphingomonas capsulata ATCC 14666 infected in C57BL/6 mouse assessed as reduction in lung bacterial load at 100 ug/kg, ip administered 2 hrs post infection measured 24 hrs post infection; format: functional, organism-based
[11] = test system: Staphylococcus aureus; assay: Antibacterial activity against luminescent Staphylococcus aureus Xen29 infected in BALB/c mouse deep thigh wound infection model assessed as reduction in bacterial load at 150 ug/kg, ip administered immediately after infection measured 48 hrs post infection by iVIS in-vivo imaging system; format: functional, organism-based; summary of the method: as §2
[12] = test system: Staphylococcus aureus; assay: Antibacterial activity against luminescent Staphylococcus aureus Xen29 infected in BALB/c mouse deep thigh wound infection model assessed as reduction in bacterial load at 150 ug/kg, ip administered 6 hr post infection after infection measured 48 hrs post infection by iVIS in-vivo imaging system; format: functional, organism-based; summary of the method: as §2

| Compound | Survival [1] | inhibition [2] | inhibition [9] | inhibition [10] | other results |
| --- | --- | --- | --- | --- | --- |
| CCCCCCCCCCCCCC[C@@H](O)[C@@H](O)[C@H](CO[C@H]1O[C@H](CO)[C@H](O)[C@H](O)[C@H]1O)NC(=O)CCCCCCCc1ccc(F)cc1 | 57% | Active |  |  |  |
| CCCCCCCCCCCCCC[C@@H](O)[C@@H](O)[C@H](CO[C@H]1O[C@H](C(=O)O)[C@H](O)[C@H](O)[C@H]1O)NC(=O)CCCCCCCCCCc1ccc(F)cc1 | 71% | Active | Active |  | Survival [3]: 0%; Survival [4]: inactive; Survival [5]: 22%; Survival [6]: 60%; Survival [7]: 60%; Survival [8]: 25% |
| CCCCCCCCCCCCCCCCCCCCCCCCCC(=O)N[C@@H](CO[C@H]1O[C@H](CO)[C@H](O)[C@H](OS(=O)(=O)O)[C@H]1O)[C@H](O)[C@H](O)CCCCCCCCCCCCCC |  |  |  | inactive |  |
| CCCCCCCCCCCCCC[C@@H](O)[C@@H](O)[C@H](CO[C@H]1O[C@H](CO)[C@H](O)[C@H](O)[C@H]1O)NC(=O)CCCCCCCCCCc1ccccc1 |  |  |  | Active |  |
| CCCCCCCCCCCCCCCCCCCCCCCCCC(=O)N[C@@H](CO[C@H]1O[C@H](CO)[C@H](O)[C@H](O)[C@H]1O)[C@H](O)[C@H](O)CCCCCCCCCCCCCC [RGI-7000] | 57% |  | Active | Active |  |
| CCCCCCCCCCCCCCCCCCCCCCCCCC(=O)N[C@@H](CO[C@H]1O[C@H](C(=O)O)[C@H](O)[C@H](O)[C@H]1O)[C@H](O)[C@H](O)CCCCCCCCCCCCCC |  |  |  | Active |  |
| CCCCCCCCCCCCCC[C@@H](O)[C@@H](O)[C@H](CO[C@H]1O[C@H](CO)[C@H](O)[C@H](O)[C@H]1O)NC(=O)CCCCCCCc1ccccc1 |  |  |  | Active |  |
| CCCCCCCCCCCCCC[C@@H](O)[C@@H](O)[C@H](CO[C@H]1O[C@H](C(=O)O)[C@H](O)[C@H](O)[C@H]1O)NC(=O)CCCCCCCCCCc1ccc(Oc2ccc(F)cc2)cc1 | 64% | Active | Active |  | Survival [3]: 23%; Survival [4]: inactive; Survival [6]: 80%; Survival [7]: 40%; Survival [8]: 20%; inhibition [11]: Active; inhibition [12]: inactive |
| CCCCCCCCCCCCCCC[C@@H](O)[C@H](CO[C@H]1O[C@H](C(=O)O)[C@H](O)[C@H](O)[C@H]1O)NC(=O)CCCCCCCCCCCCC |  |  |  | inactive |  |
| CCCCCCCCCCCCCCCCCCCCCCCC(=O)N[C@@H](CO[C@H]1O[C@H](CO)[C@H](O)[C@H](O)[C@H]1O)[C@H](O)[C@H](O)CCCCC |  |  |  | inactive |  |
